Columns and labels:
[1] = Growth inhibition of human HOP92 cells after 48 hrs by sulforhodamine B assay; type: functional; settings: HOP-92, 48 h
Outline: (§1)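 NCI-60 five-dose screen: cells incubated 48 h with five concentrations (0.01-100 µM), read by sulforhodamine B protein assay. Log concentration-% growth inhibition curves gave GI50 (50% decrease in net growth), TGI (total growth inhibition) and LC50 (net 50% loss of initial cells). 5-FU positive control.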

[2] = system: NCI-H522; assay: Growth inhibition of human NCI-H522 cells after 48 hrs by sulforhodamine B assay; type: functional; settings: NCI-H522, 48 h; outline: as §1
[3] = system: NCI-H226; assay: Growth inhibition of human NCI-H226 cells after 48 hrs by sulforhodamine B assay; type: functional; settings: NCI-H226, 48 h; outline: as §1
[4] = system: HL-60(TB); assay: Growth inhibition of human HL-60(TB) cells after 48 hrs by sulforhodamine B assay; type: functional; settings: HL-60, 48 h
Outline: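 NCI-60 five-dose screen, HL-60(TB) being one of the leukemia subpanel lines. Cells exposed to five concentrations (0.01-100 µM) for 48 h. GI50 (concentration giving 50% decrease in net cell growth) read from log concentration-% growth inhibition curves; TGI and LC50 also derived. 5-fluorouracil as positive control.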

[5] = system: HOP-62; assay: Growth inhibition of human HOP62 cells after 48 hrs by sulforhodamine B assay; type: functional; settings: HOP-62, 48 h; outline: as §1
[6] = Growth inhibition of human UO31 cells after 48 hrs by sulforhodamine B assay; type: functional; settings: UO-31, 48 h; outline: as §1
[7] = Growth inhibition of human RPMI8226 cells after 48 hrs by sulforhodamine B assay; type: functional; settings: RPMI-8226, 48 h; outline: as §1
[8] = system: SNB-75; assay: Growth inhibition of human SNB75 cells after 48 hrs by sulforhodamine B assay; type: functional; settings: SNB-75, 48 h; outline: as §1
[9] = system: MDA-MB-231; assay: Growth inhibition of human MDA-MB-231 cells after 48 hrs by sulforhodamine B assay; type: functional; settings: MDA-MB-231, 48 h; outline: as §1
[10] = Growth inhibition of human MOLT4 cells after 48 hrs by sulforhodamine B assay; type: functional; settings: MOLT-4, 48 h; outline: as §1
[11] = Growth inhibition of human OVCAR4 cells after 48 hrs by sulforhodamine B assay; type: functional; settings: OVCAR-4, 48 h; outline: as §1
[12] = system: SF-268; assay: Growth inhibition of human SF268 cells after 48 hrs by sulforhodamine B assay; type: functional; settings: SF-268, 48 h; outline: as §1
[13] = system: DU-145; assay: Growth inhibition of human DU145 cells after 48 hrs by sulforhodamine B assay; type: functional; settings: DU-145, 48 h; outline: as §1
[14] = system: A498; assay: Growth inhibition of human A498 cells after 48 hrs by sulforhodamine B assay; type: functional; settings: A498, 48 h; outline: as §1
[15] = Growth inhibition of human UACC62 cells after 48 hrs by sulforhodamine B assay; type: functional; settings: UACC-62, 48 h; outline: as §1
[16] = system: SR; assay: Growth inhibition of human SR cells after 48 hrs by sulforhodamine B assay; type: functional; outline: as §1
[17] = system: SN12C; assay: Growth inhibition of human SN12C cells after 48 hrs by sulforhodamine B assay; type: functional; outline: as §1
[18] = Growth inhibition of human EKVX cells after 48 hrs by sulforhodamine B assay; type: functional; outline: as §1
[19] = Growth inhibition of human BT549 cells after 48 hrs by sulforhodamine B assay; type: functional; settings: BT-549, 48 h; outline: as §1
[20] = system: CCRF-CEM; assay: Growth inhibition of human CCRF-CEM cells after 48 hrs by sulforhodamine B assay; type: functional; outline: as §1
[21] = Growth inhibition of human SF539 cells after 48 hrs by sulforhodamine B assay; type: functional; settings: SF-539, 48 h; outline: as §1
[22] = system: MCF7; assay: Growth inhibition of human MCF7 cells after 48 hrs by sulforhodamine B assay; type: functional; settings: MCF7, 48 h; outline: as §1
[23] = system: IGROV-1; assay: Growth inhibition of human IGROV1 cells after 48 hrs by sulforhodamine B assay; type: functional; settings: IGROV-1, 48 h; outline: as §1
[24] = Growth inhibition of human HCT116 cells after 48 hrs by sulforhodamine B assay; type: functional; settings: HCT-116, 48 h; outline: as §1
[25] = Antioxidant activity assessed as DPPH radical scavenging activity at 10^-4 M incubated for 30 mins by spectrophotometry; type: physicochemical; settings: 0.5 h, 100 µM
Outline: (§2)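 Compound at 10^-3 or 10^-4 M mixed with methanolic DPPH (0.1 mL of 1 mM stock; 3 mL total volume), shaken, kept in the dark 30 min at room temperature. Absorbance read at 517 nm. Scavenging (%) = (A_control − A_sample)/A_control × 100, where the control is DPPH in methanol alone. BHT served as reference antioxidant. Triplicate, mean ± SD of three independent experiments.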

[26] = Antioxidant activity assessed as DPPH radical scavenging activity at 10^-3 M incubated for 30 mins by spectrophotometry; type: physicochemical; settings: 0.5 h, 1000 µM; outline: as §2
[27] = read-out: LC50 (the source's name)

Compound	GI50 [1] [µM]	GI50 [2] [µM]	GI50 [3] [µM]	GI50 [4] [µM]	GI50 [5] [µM]	GI50 [6] [µM]	GI50 [7] [µM]	GI50 [8] [µM]	GI50 [9] [µM]	GI50 [10] [µM]	GI50 [11] [µM]	GI50 [12] [µM]	GI50 [13] [µM]	GI50 [16] [µM]	GI50 [17] [µM]	GI50 [18] [µM]	GI50 [19] [µM]	GI50 [21] [µM]	GI50 [22] [µM]	GI50 [24] [µM]	other results
Cn1cccc1-c1cc(-c2cccs2)nc(N)c1C#N	> 100	> 100	> 100	> 100	> 100	> 100	> 100	45.7	> 100	> 100	85.1	> 100	> 100	5.37	> 100	> 100	> 100	> 100	> 100	> 100	GI50 [14]: > 100 µM; GI50 [15]: 87.1 µM; TGI [16]: 67.6 µM; GI50 [20]: > 100 µM; GI50 [23]: > 100 µM
Cc1cc(C(C)(C)C)c(O)c(C(C)(C)C)c1 [BUTYLATED HYDROXYTOLUENE]	–	–	–	–	–	–	–	–	–	–	–	–	–	–	–	–	–	–	–	–	inhibition (INH) [25]: 20%; inhibition (INH) [26]: 36%
Cn1cccc1-c1cc(-c2ccccc2)nc(N)c1C#N	0.01	61.6	> 100	0.76	81.3	> 100	53.7	18.6	67.6	> 100	46.8	79.4	> 100	35.5	> 100	95.5	60.2	33.9	> 100	> 100	TGI [1]: 0.05 µM; inhibition (INH) [25]: 12%; TGI [8]: 77.6 µM; GI50 [14]: 91.2 µM; GI50 [15]: 44.7 µM; GI50 [20]: 0.08 µM; LC50 (concentration causing net 50% loss of initial cells) [20]: 3.55 µM; TGI [20]: 0.38 µM; GI50 [23]: > 100 µM; inhibition (INH) [26]: 27%
CC1CCCc2c1nc(N)c(C#N)c2-c1cccn1C (stereo not drawn)	47.9	66.1	64.6	0.42	> 100	> 100	79.4	22.4	69.2	> 100	77.6	> 100	> 100	3.39	30.2	> 100	69.1	> 100	> 100	> 100	inhibition (INH) [25]: 9%; TGI [8]: 85.1 µM; GI50 [14]: 91.2 µM; GI50 [15]: 33.1 µM; TGI [16]: 20.4 µM; CC50 [16, 27]: 91.2 µM; GI50 [20]: > 100 µM; GI50 [23]: 70.8 µM; inhibition (INH) [26]: 16%
COc1ccc(-c2cc(-c3cccn3C)c(C#N)c(N)n2)cc1OC	5.13	40.7	> 100	19.5	> 100	97.7	38.9	20.9	38	46.8	40.7	83.2	91.2	56.2	67.6	> 100	64.6	83.2	93.3	89.1	inhibition (INH) [25]: 19%; TGI [8]: 70.8 µM; GI50 [14]: 83.2 µM; GI50 [15]: 87.1 µM; GI50 [20]: 0.01 µM; LC50 (concentration causing net 50% loss of initial cells) [20]: 9.77 µM; TGI [20]: 3.98 µM; GI50 [23]: 95.5 µM; inhibition (INH) [26]: 33%
Cn1cccc1-c1cc(-c2cccs2)[nH]c(=O)c1C#N	10	25.7	69.2	> 100	83.2	13.8	> 100	38.1	> 100	> 100	> 100	> 100	> 100	> 100	> 100	52.5	> 100	> 100	> 100	> 100	TGI [1]: 40.7 µM; TGI [6]: 27.5 µM; CC50 [6, 27]: 54.9 µM; GI50 [14]: 17.8 µM; GI50 [15]: 72.4 µM; GI50 [20]: > 100 µM; GI50 [23]: 22.9 µM
CC1CCCc2c1[nH]c(=O)c(C#N)c2-c1cccn1C (stereo not drawn)	> 100	> 100	> 100	> 100	> 100	> 100	> 100	39.8	> 100	> 100	69.2	> 100	> 100	> 100	> 100	> 100	> 100	> 100	> 100	> 100	GI50 [14]: > 100 µM; GI50 [15]: > 100 µM; GI50 [20]: > 100 µM; GI50 [23]: > 100 µM
COc1ccc(-c2cc(-c3cccn3C)c(C#N)c(=O)[nH]2)cc1OC	0.05	> 100	> 100	> 100	> 100	–	> 100	–	> 100	22.9	> 100	> 100	> 100	0.48	> 100	30.9	34.7	> 100	> 100	91.2	TGI [1]: 9.77 µM; inhibition (INH) [25]: 17%; inhibition (INH) [26]: 31%
Cn1cccc1-c1cc(-c2ccccc2)[nH]c(=O)c1C#N	0.11	> 100	> 100	> 100	> 100	> 100	> 100	47.4	83.2	29.1	> 100	> 100	> 100	> 100	> 100	31.7	85.1	> 100	> 100	> 100	TGI [1]: 0.13 µM; TGI [10]: 57.4 µM; GI50 [14]: 27.5 µM; GI50 [15]: 97.7 µM; GI50 [20]: > 100 µM; GI50 [23]: > 100 µM
